A selection: hits, their analogues and other compounds. The true share with any hit is near 3.4%.
A3G deaminase: APOBEC3G (human) deaminase inhibition | hit rate 0.28% among 330,000 | inhibition, % at 20 µM | recombinant A3G, ssDNA deamination FAM/TAMRA fluorescence | Q9HC16;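 active = inhibition of at least 40% at 20 µM, with no more than 30% in the related APOBEC3A deaminase screen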;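 also: plate controls were DMSO wells with A3G for no effect and wells lacking A3G enzyme for full effect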
Target sequence (Q9HC16 whole entry, looked up): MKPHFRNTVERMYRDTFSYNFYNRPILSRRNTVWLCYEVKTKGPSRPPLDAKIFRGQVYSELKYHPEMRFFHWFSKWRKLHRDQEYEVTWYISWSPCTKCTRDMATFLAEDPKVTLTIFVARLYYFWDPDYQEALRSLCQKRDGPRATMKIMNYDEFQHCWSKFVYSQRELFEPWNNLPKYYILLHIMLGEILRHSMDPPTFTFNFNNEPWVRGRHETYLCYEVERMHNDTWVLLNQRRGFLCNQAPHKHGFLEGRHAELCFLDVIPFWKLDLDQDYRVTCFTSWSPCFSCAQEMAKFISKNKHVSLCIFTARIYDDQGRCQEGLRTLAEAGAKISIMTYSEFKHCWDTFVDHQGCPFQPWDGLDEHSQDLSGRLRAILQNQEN
UCH37 inh: human UCH37 deubiquitinating enzyme inhibition. purified proteasome/UCH37, Ub-AMC cleavage fluorescence. AID 588478. inhibition, % (concentration not given with the values). hit rate 0.33% among 330,000;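 active = mean inhibition over replicate wells above about 20%, limit read from the data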;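 also: 0% = compound-free wells with enzyme and 100% = wells lacking proteasome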
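Signal – fluorescence, ex 355 nm, em 460 nm · System – Proteasome-bound UCH37 · Input – 0.15 nM proteasome as dispensed · Timing – 30 min preincubation with enzyme, 25 min cleavage at room temperature · Read-out basis – percent inhibition of cleavage signal versus uninhibited and no-proteasome wells · Medium – Tris-HCl pH 7.4 with ATP-MgCl2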
A3A deaminase: human APOBEC3A DNA deaminase inhibition; recombinant A3A, FAM/TAMRA ssDNA deamination fluorescence; inhibition, % at 20 µM; hit rate 0.41% among 330,000; AID 493011;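 active = at least 40% inhibition at 20 µM here, with at most 30% in a related deaminase screen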;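 also: plate controls were A3A with DMSO for no effect and wells lacking A3A enzyme for full effect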
Target sequence (P31941 whole entry, looked up): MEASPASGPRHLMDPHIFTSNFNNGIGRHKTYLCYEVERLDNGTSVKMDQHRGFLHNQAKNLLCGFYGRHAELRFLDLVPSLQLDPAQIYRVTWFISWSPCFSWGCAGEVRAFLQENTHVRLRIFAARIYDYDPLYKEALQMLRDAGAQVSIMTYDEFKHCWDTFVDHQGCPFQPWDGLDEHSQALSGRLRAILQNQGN
AHR activator: activates the human aryl hydrocarbon receptor; P35869; AHR-responsive luciferase reporter cells, luminescence; activation, % at 5 µM; hit rate 2.5% among 320,000; AID 2796; in the data active = activation above about 47%;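 also: 0% = vehicle wells and 100% = reference agonist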
PolyA inhibitor: blocks polyadenylation in yeast reporter cells; S. cerevisiae SKY197-pL101 polyadenylation reporter, beta-gal luminescence; efflux-impaired pdr1/pdr3 knockout yeast; score 100 = 6 SD above DMSO; activity score, % at 12 µM; hit rate 0.02% among 300,000; AID 1875;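 active = lowest replicate activity score at least 50, where 100 means six control SD above control mean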;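 also: yeast exposed to compound for 9 h at 30 °C; higher score means more reporter readthrough which indicates perturbed polyadenylation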
Arr AP2 block: blocks beta-arrestin peptide binding to AP2 adaptin; inhibition, % at 10 µM; hit rate 0.31% among 340,000; FITC-arrestin peptide / GST-AP2 beads, flow cytometry; AP2 beta2 appendage carries R879A mutation;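 active = inhibition above a set limit, near 3 SD of compounds lacking own fluorescence, cut at about 54% in these data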;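 also: plate controls were DMSO wells for no effect and 5 µM unlabelled arrestin peptide for full effect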
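Material – AP2 appendage R879A on GSH beads · Buffer or medium – PBS with 0.05% Tween 20 and 0.1% BSA · Probe or stimulus – fluorescein-tagged arrestin peptide at 50 nM final · Incubation – compound with beads 12 min RT, then probe 1 h RT · Detection – high-throughput flow cytometry of beads, ex 488, em 535 nm · Evaluation – percent response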
* = called active by the depositor.

What do the screens show for `Cc1cccc(NC(=S)N/N=C/c2ccc([N+](=O)[O-])s2)c1`?
A3G deaminase: 5; A3A deaminase: -5; AHR activator: 71*; PolyA inhibitor: -95; Arr AP2 block: 13

What do the screens show for `O=[N+]([O-])c1cc(C=NNc2nc(-c3ccccc3)cs2)ccc1O`?
UCH37 inh: 6

Results for COc1ccc(C=NNc2nc(C)cc(=O)[nH]2)cc1OC ?
UCH37 inh: 7

What do the screens show for `O=C(Nc1ccccc1)ON=Cc1ccccc1Cl`?
UCH37 inh: 2

How did CCc1c(C)sc(NC(=O)c2ccoc2C)c1C(N)=O do in these assays?
A3G deaminase: 60*; A3A deaminase: 0; AHR activator: 32; PolyA inhibitor: -7; Arr AP2 block: 13

What do the screens show for `COc1ccc(-c2cn3c(C)c(C(=O)NC(C)(C)C)sc3n2)cc1`?
A3G deaminase: -5; UCH37 inh: 3; A3A deaminase: -6; AHR activator: 55*; PolyA inhibitor: -12; Arr AP2 block: 3

How did CCn1c(=N)n(CC(=O)c2ccc(Cl)c(Cl)c2)c2ccccc21 do in these assays?
A3G deaminase: -11; UCH37 inh: 5; A3A deaminase: -4; AHR activator: 65*; PolyA inhibitor: 0; Arr AP2 block: -11

What do the screens show for `CCCCC1S/C(=N/N=Cc2cccs2)NC1=O` (stereo not drawn)?
UCH37 inh: 8

How did CC(=NNS(=O)(=O)c1ccc(Cl)cc1)c1cccc(NC(=O)c2ccncc2)c1 do in these assays?
UCH37 inh: 4

Results for O=C(NCc1ccc2c(c1)OCO2)Nc1cccc2ccccc12 ?
A3G deaminase: -7; UCH37 inh: 3; A3A deaminase: 3; AHR activator: 9; PolyA inhibitor: 6; Arr AP2 block: 10

What do the screens show for `CCn1c2ccccc2c2cc(NC(=O)CC(C)=NNC(=O)c3ccccc3N)ccc21`?
UCH37 inh: -200

Results for CCSc1nsc(NC(=O)Nc2ccccc2F)n1 ?
A3G deaminase: -8; UCH37 inh: 0; A3A deaminase: -5; AHR activator: 78*; PolyA inhibitor: -1; Arr AP2 block: 7

What do the screens show for `COCCNC(=S)NN=C(C)c1ccccc1OC`?
UCH37 inh: 1

How did Cc1cc(C)cc(OCC(=O)Nc2nc(-c3cccnc3)cs2)c1 do in these assays?
A3G deaminase: 7; UCH37 inh: 1; A3A deaminase: -3; AHR activator: 66*; PolyA inhibitor: -12; Arr AP2 block: 42

What do the screens show for `Cc1ccc2c(c1)/C(=C/c1ccccc1C)C(=O)N2`?
A3G deaminase: 2; UCH37 inh: 8; A3A deaminase: 2; AHR activator: 57*; PolyA inhibitor: -4; Arr AP2 block: -2

Results for COC(=O)/C(=C\Nc1ccccc1N)c1ncc(C(F)(F)F)cc1Cl ?
A3G deaminase: 5; UCH37 inh: -23; A3A deaminase: 5; AHR activator: 69*; PolyA inhibitor: 5; Arr AP2 block: -7

Results for Nc1ccc2cn[nH]c2c1 ?
A3G deaminase: -4; UCH37 inh: 2; A3A deaminase: -6; AHR activator: 49*; PolyA inhibitor: -5; Arr AP2 block: 3

Results for COc1ccc(Cl)cc1C(=O)NCCCn1ccnc1 ?
A3G deaminase: -1; UCH37 inh: 0; A3A deaminase: 1; AHR activator: 22; PolyA inhibitor: -9; Arr AP2 block: 6

Results for N#Cc1ccc(C(c2nnnn2C2CCCC2)N2CCC(Cc3ccccc3)CC2)cc1 (stereo not drawn) ?
A3G deaminase: -7; UCH37 inh: 6; A3A deaminase: -4; AHR activator: 15; PolyA inhibitor: -5; Arr AP2 block: 2

How did CCOC(=O)c1c(C)[nH]c(C(=O)N/N=C/c2ccc(Br)cc2)c1C do in these assays?
A3G deaminase: -8; A3A deaminase: -2; AHR activator: 67*; PolyA inhibitor: 20; Arr AP2 block: -3

Results for CC(=NNC(=O)C(=O)NN=C(C)c1cccc(O)c1)c1cccc(O)c1 ?
UCH37 inh: 3

Results for N#Cc1c(N=Cc2cc(Br)cs2)sc2c1CCC2 ?
UCH37 inh: 2

What do the screens show for `CCCOc1ccc(-c2c(C(=O)N/N=C(\C)c3cccnc3)nnn2-c2nonc2N)cc1`?
A3G deaminase: -2; A3A deaminase: -2; AHR activator: 56*; PolyA inhibitor: -3; Arr AP2 block: 16

Results for CCOc1ccc(S(=O)(=O)NN=C(C)Cc2ccc(OC)cc2)cc1 ?
UCH37 inh: 2

What do the screens show for `COc1cc(C=NNC(=O)CCN2CCN(C)CC2)cc2c1OCO2`?
UCH37 inh: 1

Results for COc1cc(C=NNC(=O)c2cccs2)ccc1O ?
UCH37 inh: 4

How did CCC(CC)c1nnc(NC(=O)c2ccc3c(c2)OCO3)s1 do in these assays?
A3G deaminase: 7; UCH37 inh: 4; A3A deaminase: -3; AHR activator: 64*; PolyA inhibitor: 11; Arr AP2 block: 13

What do the screens show for `Brc1ccc(C2=CC(c3cccs3)n3ncnc3N2)cc1` (stereo not drawn)?
A3G deaminase: -75; UCH37 inh: -1; A3A deaminase: -39; AHR activator: 85*; PolyA inhibitor: -33; Arr AP2 block: 9

Results for O=C(CSc1ccc(-c2cccnc2)nn1)N1CCCc2ccccc21 ?
A3G deaminase: -4; UCH37 inh: 3; A3A deaminase: 1; AHR activator: 48*; PolyA inhibitor: -14

Results for O=C(Nc1nc2ccccc2[nH]1)c1cccc([N+](=O)[O-])c1 ?
A3G deaminase: -3; A3A deaminase: 1; AHR activator: 50*; PolyA inhibitor: -3; Arr AP2 block: 24

Results for COc1ccc(OC)c(C=NNC(=O)c2cc3c(OC)cc(OC)cc3[nH]2)c1 ?
UCH37 inh: -93
